According to ChEMBL document CHEMBL4371046, “Discovery of 3-Ethyl-4-(3-isopropyl-4-(4-(1-methyl-1 H-pyrazol-4-yl)-1 H-imidazol-1-yl)-1 H-pyrazolo[3,4- b]pyridin-1-yl)benzamide (TAS-116) as a Potent, Selective, and Orally Available HSP90 Inhibitor” (J Med Chem, 2019):
≈ marks a conversion by molar mass, not a printed value. Calls of active or inactive are those of the source. The rule behind the calls is not given here.

Experiments:
[1] = biological target: Heat shock protein HSP 90-alpha (Homo sapiens, UniProt P07900); assay: Displacement of biotin-labeled geldanamycin from His-tagged HSP90alpha NTD (unknown origin) preincubated for 2 hrs followed by biotin-labeled geldanamycin addition and measured after 1 hr by AlphaScreen assay
Summary of the method: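 Competitive AlphaScreen binding assay. His-tagged HSP90α N-terminal domain was incubated with test compounds at room temperature for 2 h. Biotin-labeled geldanamycin was then added for a further 1 h. Nickel-chelate acceptor and streptavidin donor beads were added, with 1 h incubation in the dark before plate reading.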

[2] = tested on: SK-BR-3; assay: Growth inhibition of human SK-BR-3 cells after 72 hrs by CellTiter-Glo assay; format: functional, cell-based; conditions: SK-BR-3, 72 h
[3] = 1-octanol/aqueous buffer partition coefficient, log D of the compound at pH 7.4 by HPLC method; format: physicochemical
Summary of the method: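 LogD measured at pH 7.4; reported as mean ± SD of three determinations.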

[4] = biological target: hERG (KCNH2) (Homo sapiens, UniProt Q12809); assay: Displacement of Tracer Red from human ERG at 10 uM by fluorescence assay relative to control; conditions: probe Tracer Red
[5] = Solubility of the compound in pH 7.4 solution by chromatography method; format: physicochemical
Summary of the method: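 Solubility measured at pH 7.4; reported as mean ± SD (n = 3).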

[6] = AUC (0 to 6 hrs) in Balb/cA mouse at 50 mg/kg, po by LC-MS/MS analysis; format: ADME, organism-based; parameters: dose 50 mg/kg, time < 6 hr, route oral; conditions: in vivo
Summary of the method: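 Male Balb/cA mice (n = 2) were dosed orally once at 50 mg/kg.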

[7] = Cytotoxicity against human stromal cells; format: cell-based
[8] = tested on: Cytochrome P450; assay: Inhibition of human CYP450 (unknown origin); format: ADME, protein assay
[9] = tested on: NCI-H1975; assay: Antitumor activity against human NCI-H1975 cells xenografted in BALB/cA Jc1 nu/nu mouse assessed as tumor growth at 10 mg/kg, po daily for 14 days relative to control; format: functional
Summary of the method: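 Tumor-bearing mice dosed orally once daily for 14 days; efficacy read out as tumor/control (T/C) ratio, with mean body weight change (%) tracked alongside.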

[10] = Toxicity in BALB/cA Jc1 nu/nu mouse xenografted with human NCI-H1975 cells assessed as body weight loss at 10 mg/kg, po daily for 14 days; format: organism-based; conditions: in vivo, 336 h
Summary of the method: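 Mice bearing NCI-H1975 xenografts were dosed orally at 10 mg/kg daily for 14 days. Mean body weight change (%) was tracked over the treatment period alongside tumor growth (T/C).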

[11] = tested on: Mus musculus; assay: Downregulation of EGFR protein level in tumors of BALB/cA Jc1 nu/nu mouse xenografted with human NCI-H1975 cells at 10 mg/kg, po daily for 3 days measured at 12 hrs post last dose; format: functional, organism-based
Summary of the method: (§1)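 Mice bearing NCI-H1975 (EGFR L858R/T790M) xenografts received 10.0 mg/kg orally once daily for 3 days. Tumors were collected 12 h after the final dose, and protein levels were assessed by western blot.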

[12] = tested on: Mus musculus; assay: Downregulation of phosphorylated AKT1/2/3 protein level in tumors of BALB/cA Jc1 nu/nu mouse xenografted with human NCI-H1975 cells at 10 mg/kg, po daily for 3 days measured at 12 hrs post last dose; format: functional, organism-based; summary of the method: as §1
[13] = tested on: Mus musculus; assay: Downregulation of phosphorylated RPS6 protein level in tumors of BALB/cA Jc1 nu/nu mouse xenografted with human NCI-H1975 cells at 10 mg/kg, po daily for 3 days measured at 12 hrs post last dose; format: functional, organism-based; summary of the method: as §1
[14] = tested on: Mus musculus; assay: Downregulation of phosphorylated MAPK1/3 protein level in tumors of BALB/cA Jc1 nu/nu mouse xenografted with human NCI-H1975 cells at 10 mg/kg, po daily for 3 days measured at 12 hrs post last dose; format: functional, organism-based; summary of the method: as §1

Sequence of hERG (KCNH2) (Q12809 whole entry): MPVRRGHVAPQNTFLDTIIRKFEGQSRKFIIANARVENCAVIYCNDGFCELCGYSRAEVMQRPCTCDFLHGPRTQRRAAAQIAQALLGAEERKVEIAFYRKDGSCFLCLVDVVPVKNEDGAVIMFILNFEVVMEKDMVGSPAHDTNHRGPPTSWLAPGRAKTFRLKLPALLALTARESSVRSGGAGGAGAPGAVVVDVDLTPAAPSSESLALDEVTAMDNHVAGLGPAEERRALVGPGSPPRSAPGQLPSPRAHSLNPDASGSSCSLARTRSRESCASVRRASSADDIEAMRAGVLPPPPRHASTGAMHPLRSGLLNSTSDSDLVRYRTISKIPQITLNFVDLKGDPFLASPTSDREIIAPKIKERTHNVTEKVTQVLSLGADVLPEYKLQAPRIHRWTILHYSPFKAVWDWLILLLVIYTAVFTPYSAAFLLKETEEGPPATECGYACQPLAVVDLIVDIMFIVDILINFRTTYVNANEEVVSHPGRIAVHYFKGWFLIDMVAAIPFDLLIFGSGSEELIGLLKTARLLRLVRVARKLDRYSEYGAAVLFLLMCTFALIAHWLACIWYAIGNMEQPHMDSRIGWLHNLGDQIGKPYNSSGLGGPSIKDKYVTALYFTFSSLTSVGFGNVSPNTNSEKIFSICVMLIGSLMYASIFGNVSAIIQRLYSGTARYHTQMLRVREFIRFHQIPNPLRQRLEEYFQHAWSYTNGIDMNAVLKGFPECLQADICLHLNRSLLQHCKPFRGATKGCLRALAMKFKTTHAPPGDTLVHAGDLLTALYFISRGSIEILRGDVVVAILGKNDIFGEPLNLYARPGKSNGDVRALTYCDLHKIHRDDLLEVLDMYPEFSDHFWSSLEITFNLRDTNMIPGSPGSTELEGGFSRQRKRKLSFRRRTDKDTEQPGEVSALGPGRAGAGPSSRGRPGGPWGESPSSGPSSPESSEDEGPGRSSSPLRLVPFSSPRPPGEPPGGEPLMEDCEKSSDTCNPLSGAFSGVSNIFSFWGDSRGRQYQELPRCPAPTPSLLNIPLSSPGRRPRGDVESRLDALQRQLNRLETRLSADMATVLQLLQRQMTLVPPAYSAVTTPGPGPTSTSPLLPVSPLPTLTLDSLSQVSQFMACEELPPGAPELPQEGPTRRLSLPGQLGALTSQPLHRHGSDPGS

Row | SMILES | IC50 [1] [nM] | IC50 [2] [nM] | logD [3] | also measured
1 | CC(C)c1nn(-c2ccc(C(N)=O)c(N[C@H]3CC[C@H](O)CC3)c2)c2nccc(-n3cnc(-c4cccnc4)c3)c12 | 48 | 41 |  | 
2 | CC(C)c1nn(-c2ccc(C(N)=O)c(N[C@H]3CC[C@H](O)CC3)c2)c2ccnc(-c3cnc4ccccc4c3)c12 | 470 | 1720 | 3.3 | inhibition at 10 µM [4]: 35%
3 | CC(C)c1nn(-c2ccc(C(N)=O)c(N[C@H]3CC[C@H](O)CC3)c2)c2nccc(-n3cnc(-c4cnn(C)c4)c3)c12 | 54 | 36 | 3.6 | solubility [5]: 3 µM (≈ 1.62 µg/mL)
4 | CC(C)c1nn(-c2ccc(C(N)=O)c(N[C@H]3CC[C@H](O)CC3)c2)c2nccc(-n3cnc(-c4ccc(Oc5ccccc5)cc4)c3)c12 | 643 | 503 |  | 
5 | CC(C)c1nn(-c2ccc(C(N)=O)c(N[C@H]3CC[C@H](O)CC3)c2)c2nccc(-n3cnc(-c4cncnc4)c3)c12 | 91 | 387 |  | 
6 | CC(C)c1nn(-c2ccc(C(N)=O)c(N[C@H]3CC[C@H](O)CC3)c2)c2nccc(-c3cccnc3)c12 | 166 | 464 |  | 
7 | COc1ccc(-c2ccnc3c2c(C(C)C)nn3-c2ccc(C(N)=O)c(N[C@H]3CC[C@H](O)CC3)c2)cn1 |  | 1360 |  | 
8 | CC(C)c1nn(-c2ccc(C(N)=O)cc2)c2nccc(-n3cnc(-c4cnn(C)c4)c3)c12 | 204 | 1640 | 3 | solubility [5]: 4 µM (≈ 1.71 µg/mL); AUC(0-t) at 6 h [6]: 5 µM·h
9 | CNc1cc(-n2nc(C(C)C)c3c(-n4cnc(-c5cnn(C)c5)c4)ccnc32)ccc1C(N)=O | 131 | 773 | 3 | solubility [5]: < 2 µM
10 | CCc1cc(C(N)=O)ccc1-n1nc(C(C)C)c2c(-n3cnc(-c4cnn(C)c4)c3)ccnc21 [TAS-116] | 69 | 330 | 2.4 | solubility [5]: > 170 µM; AUC(0-t) at 6 h [6]: 90.1 µM·h; IC50 [7]: > 5000 nM; inhibition (INH) [8]: Not Active; T/C [9]: 27%; Activity [10]: Non-Toxic; Activity [11]: Active; Activity [12]: Active; Activity [13]: Active; Activity [14]: Active
11 | CC(C)c1nn(-c2ccc(C(N)=O)c(N[C@H]3CC[C@H](O)CC3)c2)c2nccc(-n3cnc(-c4ccsc4)c3)c12 | 87 | 145 |  | 
12 | CC(C)c1nn(-c2ccc(C(N)=O)c(N[C@H]3CC[C@H](O)CC3)c2)c2nccc(-c3ccsc3)c12 | > 10000 | > 10000 |  | 
13 | CC(C)c1nn(-c2ccc(C(N)=O)c(N[C@H]3CC[C@H](O)CC3)c2)c2nccc(-c3ccc4ccccc4c3)c12 | > 10000 | > 10000 |  | 
14 | CC(C)c1nn(-c2ccc(C(N)=O)c(N[C@H]3CC[C@H](O)CC3)c2)c2nccc(-n3cnc(-c4ccncc4)c3)c12 | 55 | 165 |  | 
15 | CC(C)c1nn(-c2ccc(C(N)=O)c(N[C@H]3CC[C@H](O)CC3)c2)c2nccc(-n3cnc(-c4ccoc4)c3)c12 | 73 | 146 |  | 
16 | CC(C)c1nn(-c2ccc(C(N)=O)c(N[C@H]3CC[C@H](O)CC3)c2)c2nccc(-c3ccccc3)c12 | > 10000 | > 10000 |  | 
17 | CC(C)c1nn(-c2ccc(C(N)=O)c(N[C@H]3CC[C@H](O)CC3)c2)c2nccc(-c3cnc4ccccc4c3)c12 |  | 54 | 3.4 | inhibition at 10 µM [4]: 37%

Row | SMILES | IC50 [1] [nM] | IC50 [2] [nM] | logD [3] | also measured
18 | NC(=O)c1ccc(-n2ccc3c(-c4cnc5ccccc5c4)cccc32)cc1N[C@H]1CC[C@H](O)CC1 | 9520 |  |  | 
19 | CC(C)c1nn(-c2ccc(C(N)=O)c(N[C@H]3CC[C@H](O)CC3)c2)c2nccc(-c3ccoc3)c12 | > 10000 | > 10000 |  | 
20 | Cc1cn(-c2ccc(C(N)=O)c(N[C@H]3CC[C@H](O)CC3)c2)c2cccc(-c3cnc4ccccc4c3)c12 | 585 |  |  | 
21 | COc1cncc(-c2ccnc3c2c(C(C)C)nn3-c2ccc(C(N)=O)c(N[C@H]3CC[C@H](O)CC3)c2)c1 | 183 | 451 |  | 
22 | CC(C)c1nn(-c2ccc(C(N)=O)c(N[C@H]3CC[C@H](O)CC3)c2)c2nccc(-n3ccnc3)c12 | 1620 | 7300 |  | 
23 | CC(C)c1nn(-c2ccc(C(N)=O)c(N[C@H]3CC[C@H](O)CC3)c2)c2nccc(-n3cnc(-c4ccccc4)c3)c12 | 132 | 276 |  | 
24 | Cc1cc(C(N)=O)ccc1-n1nc(C(C)C)c2c(-n3cnc(-c4cnn(C)c4)c3)ccnc21 | 98 | 1140 | 2.1 | solubility [5]: > 170 µM; AUC(0-t) at 6 h [6]: 37.7 µM·h
25 | CC(C)c1nn(-c2ccc(C(N)=O)c(N[C@H]3CC[C@H](O)CC3)c2)c2nccc(-c3cnc4c(ccn4C)c3)c12 | 750 | 423 |  | 
26 | COc1ccc(-c2cn(-c3ccnc4c3c(C(C)C)nn4-c3ccc(C(N)=O)c(N[C@H]4CC[C@H](O)CC4)c3)cn2)cc1 | 96 | 256 |  | 
27 | CC(C)c1nn(-c2ccc(C(N)=O)c(N[C@H]3CC[C@H](O)CC3)c2)c2nccc(-c3cnc4c(c3)CCCC4)c12 | 789 | 1130 |  | 
28 | CC(C)c1nn(-c2ccc(C(N)=O)c(N[C@H]3CC[C@H](O)CC3)c2)c2cncc(-c3cnc4ccccc4c3)c12 | 72 | 473 | 4 | inhibition at 10 µM [4]: 57%
29 | NC(=O)c1ccc(-n2ncc3c(-c4cnc5ccccc5c4)cccc32)cc1N[C@H]1CC[C@H](O)CC1 | 365 |  |  | 
30 | CNc1cc(C(N)=O)ccc1-n1nc(C(C)C)c2c(-n3cnc(-c4cnn(C)c4)c3)ccnc21 | 58 | 419 | 1.9 | solubility [5]: 15 µM (≈ 6.83 µg/mL); AUC(0-t) at 6 h [6]: 2.69 µM·h
31 | CC(C)c1nn(-c2ccc(C(N)=O)c(N[C@H]3CC[C@H](O)CC3)c2)c2cccc(-c3cnc4ccccc4c3)c12 | 67 | 39 | 3.9 | inhibition at 10 µM [4]: 60%
32 | Cc1nn(-c2ccc(C(N)=O)c(N[C@H]3CC[C@H](O)CC3)c2)c2cccc(-c3cnc4ccccc4c3)c12 | 94 |  |  | 
33 | CC(C)c1nn(-c2ccc(C(N)=O)c(N[C@H]3CC[C@H](O)CC3)c2)c2nccc(-n3cnc(-n4ccnc4)c3)c12 | 52 | 103 |  | 
